What was measured:
[1] = Absorption and fluorescence spectroscopy, quantum yield, TCSPC lifetime, TRES; format: physicochemical; settings: for λem: 720 nm excitation; for τ (fluorescence lifetime): TCSPC, 773 nm excitation, 820 nm detection; for Φ (quantum yield): relative to ICG in DMSO
[2] = Aggregation / stability of probes in solvents; format: physicochemical
[3] = test system: intradermal 4T1luc tumors in mouse ears; assay: High resolution noninvasive NIR imaging of intradermal ear tumors; format: in vivo, mouse (female balb/c); settings: post-injection
How it was run: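 4T1luc cells (1×10^4) were implanted intradermally in each ear; n=3. From day 3, isoflurane-anaesthetised mice had glycerin-coated ears imaged at 800 nm (0.02 mm/pixel). Nanoparticles (0.10 mL, 4×10^13 particles/mL) or small-molecule probe (0.02 mL, 20 μM, 20% DMSO/water) were given i.v. by tail vein. Imaging was pre-, immediately post-, 4 h and 24 h post-injection, repeated days 8 and 15. Background-subtracted tumour ROI intensity was normalised to injected dose from vessel ROIs.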

[4] = test system: subcutaneous 4T1luc tumors; assay: Whole-body planar fluorescence reflectance imaging; format: in vivo, mouse (male NCR nude); settings: 24 hours post-injection, i.v., subcutaneous 4T1luc tumor
How it was run: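 Tumours were 2×10^5 4T1luc cells s.c. in the right shoulder; n=3. Mice received i.v. 100 μl small-molecule probe (20 μM, 20% DMSO/water) or 150 μL nanoparticles. Planar NIR reflectance images (755±35 nm excitation, 830 nm emission, 60 s) were taken at 1, 4 and 24 h, with white-light/X-ray reference. Organs were then imaged ex vivo. ROI mean intensities were compared by Student's t-test (α = 0.05).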

[5] = 20% DMSO/water, room temperature

Compound | ε × 10^-3 ([1]; DMSO, room temperature) | λabs ([1]; DMSO, room temperature) | λem ([1]; DMSO, room temperature) | τ (fluorescence lifetime) ([1]; DMSO) | Φ (quantum yield) ([1]; DMSO) | aggregation ([2]; aqueous solutions) | λabs [1, 5] | λem [1, 5] | τ (fluorescence lifetime) ([1]; 20% DMSO/water) | Φ (quantum yield) ([1]; 20% DMSO/water) | stability in solvent ([2]; 20% DMSO/water) | time of peak tumor-to-normal contrast [3] | In vivo tumor contrast [4]
CC1(C)C(/C=C/C=C/C=C/C=C2/N(CCC(=O)O)c3ccc4ccccc4c3C2(C)C)=[N+](CCC(=O)[O-])c2ccc3ccccc3c21 [cypate] | 224 M^-1 cm^-1 | 790 nm | 817 nm | 0.97 ns | 0.12 | form non-emissive aggregates |  |  |  |  |  |  | 
cypate-cRGDfK |  |  |  |  |  |  | 790 nm | 804 nm | 0.24 ns | 0.036 | stable | 4 h | 1.32 +/- 0.13

From article PMC2914325 (Nanomedicine (London, England), 2010)
